Laboratory results taken from ChEMBL document CHEMBL4689842, “EUbOPEN Chemogenomics Library wave 1” (2021).

Test system: HEK-293T
Experiment: Multiplex assay against HEK293T;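 for Population Tubulin-Different-Phenotype (%): share of the cells with healthy nuclei that show this phenotype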
Type: toxicity, cell-based
Conditions: human
Outline: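 Hoechst33342, BioTracker Green Microtubule Cytoskeleton Dye, MitoTracker Red and Annexin V Alexa Fluor 680 were added to live cells at seeding, and imaging on a CQ1 microscope at 37°C and 5% CO2 followed compound addition. Gating by CellPathfinder machine learning separated cells into Hoechst high-intensity objects or normal cells, then normal cells into healthy, pyknosed or fragmented nuclei, then pyknosed cells into mitotic or apoptotic. Per cents of healthy-nucleus cells are reported for the tubulin, mitochondrial-mass and membrane-permeability phenotypes.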

[1] = 12 h, 1 µM, compound concentration 1 uM, replicate 1
[2] = 12 h, 1 µM, compound concentration 1 uM, replicate 2
[3] = 12 h, 10 µM, compound concentration 10 uM, replicate 1
[4] = 12 h, 10 µM, compound concentration 10 uM, replicate 2
[5] = 24 h, 1 µM, compound concentration 1 uM, replicate 1
[6] = 24 h, 1 µM, compound concentration 1 uM, replicate 2
[7] = 24 h, 10 µM, compound concentration 10 uM, replicate 1
[8] = 24 h, 10 µM, compound concentration 10 uM, replicate 2
[9] = 48 h, 1 µM, compound concentration 1 uM, replicate 1
[10] = 48 h, 1 µM, compound concentration 1 uM, replicate 2
[11] = 48 h, 10 µM, compound concentration 10 uM, replicate 1
[12] = 48 h, 10 µM, compound concentration 10 uM, replicate 2

Cc1csc2c(N[C@@H](C)CN3CCN(S(=O)(=O)c4ccc(Cl)c(Cl)c4)CC3)ncnc12
Population Apoptotic (%) [1]: 58%
Population Fragmented Nuclei (%) [1]: 12%
Population Healthy Nuclei (%) [1]: 16%
Population Hoechst High Intensity Objects (%) [1]: 19%
Population Membrane Permeable-Phenotype (%) [1]: 6%
Population Mitochondria Different-Phenotype (%) [1]: 96%
Population Mitotic Cells (%) [1]: 41%
Population Normal (%) [1]: 80%
Population Pyknosed Nuclei (%) [1]: 71%
Population Tubulin-Different-Phenotype (%) [1]: 93%
Total Cell Count [1]: 223
Population Apoptotic (%) [2]: 27%
Population Fragmented Nuclei (%) [2]: 5%
Population Healthy Nuclei (%) [2]: 29%
Population Hoechst High Intensity Objects (%) [2]: 13%
Population Membrane Permeable-Phenotype (%) [2]: 14%
Population Mitochondria Different-Phenotype (%) [2]: 47%
Population Mitotic Cells (%) [2]: 72%
Population Normal (%) [2]: 86%
Population Pyknosed Nuclei (%) [2]: 64%
Population Tubulin-Different-Phenotype (%) [2]: 64%
Total Cell Count [2]: 135
Population Apoptotic (%) [3]: 79%
Population Fragmented Nuclei (%) [3]: 9%
Population Healthy Nuclei (%) [3]: 5%
Population Hoechst High Intensity Objects (%) [3]: 11%
Population Membrane Permeable-Phenotype (%) [3]: 20%
Population Mitochondria Different-Phenotype (%) [3]: 90%
Population Mitotic Cells (%) [3]: 20%
Population Normal (%) [3]: 88%
Population Pyknosed Nuclei (%) [3]: 84%
Population Tubulin-Different-Phenotype (%) [3]: 80%
Total Cell Count [3]: 197
Population Apoptotic (%) [4]: 80%
Population Fragmented Nuclei (%) [4]: 5%
Population Healthy Nuclei (%) [4]: 11%
Population Hoechst High Intensity Objects (%) [4]: 8%
Population Membrane Permeable-Phenotype (%) [4]: 9%
Population Mitotic Cells (%) [4]: 19%
Population Normal (%) [4]: 91%
Population Pyknosed Nuclei (%) [4]: 83%
Population Tubulin-Different-Phenotype (%) [4]: 68%
Total Cell Count [4]: 206
Population Apoptotic (%) [5]: 57%
Population Fragmented Nuclei (%) [5]: 16%
Population Healthy Nuclei (%) [5]: 21%
Population Hoechst High Intensity Objects (%) [5]: 18%
Population Membrane Permeable-Phenotype (%) [5]: 4%
Population Mitochondria Different-Phenotype (%) [5]: 93%
Population Mitotic Cells (%) [5]: 42%
Population Normal (%) [5]: 81%
Population Pyknosed Nuclei (%) [5]: 62%
Population Tubulin-Different-Phenotype (%) [5]: 90%
Total Cell Count [5]: 244
Population Apoptotic (%) [6]: 35%
Population Fragmented Nuclei (%) [6]: 10%
Population Healthy Nuclei (%) [6]: 28%
Population Hoechst High Intensity Objects (%) [6]: 7%
Population Membrane Permeable-Phenotype (%) [6]: 8%
Population Mitochondria Different-Phenotype (%) [6]: 44%
Population Mitotic Cells (%) [6]: 64%
Population Normal (%) [6]: 92%
Population Pyknosed Nuclei (%) [6]: 61%
Population Tubulin-Different-Phenotype (%) [6]: 88%
Total Cell Count [6]: 131
Population Apoptotic (%) [7]: 85%
Population Fragmented Nuclei (%) [7]: 12%
Population Healthy Nuclei (%) [7]: 6%
Population Hoechst High Intensity Objects (%) [7]: 16%
Population Membrane Permeable-Phenotype (%) [7]: 27%
Population Mitochondria Different-Phenotype (%) [7]: 90%
Population Mitotic Cells (%) [7]: 14%
Population Normal (%) [7]: 83%
Population Pyknosed Nuclei (%) [7]: 80%
Population Tubulin-Different-Phenotype (%) [7]: 63%
Total Cell Count [7]: 208
Population Apoptotic (%) [8]: 88%
Population Fragmented Nuclei (%) [8]: 5%
Population Healthy Nuclei (%) [8]: 7%
Population Hoechst High Intensity Objects (%) [8]: 9%
Population Membrane Permeable-Phenotype (%) [8]: 0%
Population Mitochondria Different-Phenotype (%) [8]: 85%
Population Mitotic Cells (%) [8]: 11%
Population Normal (%) [8]: 91%
Population Pyknosed Nuclei (%) [8]: 86%
Population Tubulin-Different-Phenotype (%) [8]: 71%
Total Cell Count [8]: 200
Population Apoptotic (%) [9]: 59%
Population Fragmented Nuclei (%) [9]: 16%
Population Healthy Nuclei (%) [9]: 38%
Population Hoechst High Intensity Objects (%) [9]: 17%
Population Membrane Permeable-Phenotype (%) [9]: 5%
Population Mitochondria Different-Phenotype (%) [9]: 80%
Population Mitotic Cells (%) [9]: 40%
Population Normal (%) [9]: 82%
Population Pyknosed Nuclei (%) [9]: 45%
Population Tubulin-Different-Phenotype (%) [9]: 85%
Total Cell Count [9]: 240
Population Apoptotic (%) [10]: 29%
Population Fragmented Nuclei (%) [10]: 10%
Population Healthy Nuclei (%) [10]: 47%
Population Hoechst High Intensity Objects (%) [10]: 8%
Population Membrane Permeable-Phenotype (%) [10]: 17%
Population Mitochondria Different-Phenotype (%) [10]: 44%
Population Mitotic Cells (%) [10]: 70%
Population Normal (%) [10]: 91%
Population Pyknosed Nuclei (%) [10]: 42%
Population Tubulin-Different-Phenotype (%) [10]: 89%
Total Cell Count [10]: 159
Population Apoptotic (%) [11]: 47%
Population Fragmented Nuclei (%) [11]: 23%
Population Healthy Nuclei (%) [11]: 4%
Population Hoechst High Intensity Objects (%) [11]: 17%
Population Membrane Permeable-Phenotype (%) [11]: 25%
Population Mitochondria Different-Phenotype (%) [11]: 62%
Population Mitotic Cells (%) [11]: 52%
Population Normal (%) [11]: 82%
Population Pyknosed Nuclei (%) [11]: 72%
Population Tubulin-Different-Phenotype (%) [11]: 87%
Total Cell Count [11]: 229
Population Apoptotic (%) [12]: 74%
Population Fragmented Nuclei (%) [12]: 4%
Population Healthy Nuclei (%) [12]: 21%
Population Hoechst High Intensity Objects (%) [12]: 13%
Population Membrane Permeable-Phenotype (%) [12]: 8%
Population Mitochondria Different-Phenotype (%) [12]: 78%
Population Mitotic Cells (%) [12]: 25%
Population Normal (%) [12]: 86%
Population Pyknosed Nuclei (%) [12]: 73%
Population Tubulin-Different-Phenotype (%) [12]: 67%
Total Cell Count [12]: 199

CN(C)C(=O)/C(C#N)=C/c1ccc(-c2nc3cnc4[nH]ccc4c3n2C2CCCCC2)o1
Population Apoptotic (%) [1]: 48%
Population Fragmented Nuclei (%) [1]: 9%
Population Healthy Nuclei (%) [1]: 42%
Population Hoechst High Intensity Objects (%) [1]: 12%
Population Membrane Permeable-Phenotype (%) [1]: 2%
Population Mitochondria Different-Phenotype (%) [1]: 68%
Population Mitotic Cells (%) [1]: 51%
Population Normal (%) [1]: 87%
Population Pyknosed Nuclei (%) [1]: 48%
Population Tubulin-Different-Phenotype (%) [1]: 44%
Total Cell Count [1]: 283
Population Apoptotic (%) [2]: 21%
Population Fragmented Nuclei (%) [2]: 6%
Population Healthy Nuclei (%) [2]: 46%
Population Hoechst High Intensity Objects (%) [2]: 5%
Population Membrane Permeable-Phenotype (%) [2]: 5%
Population Mitochondria Different-Phenotype (%) [2]: 36%
Population Mitotic Cells (%) [2]: 78%
Population Normal (%) [2]: 94%
Population Pyknosed Nuclei (%) [2]: 46%
Population Tubulin-Different-Phenotype (%) [2]: 37%
Total Cell Count [2]: 175
Population Apoptotic (%) [3]: 41%
Population Fragmented Nuclei (%) [3]: 24%
Population Healthy Nuclei (%) [3]: 39%
Population Hoechst High Intensity Objects (%) [3]: 37%
Population Membrane Permeable-Phenotype (%) [3]: 17%
Population Mitochondria Different-Phenotype (%) [3]: 63%
Population Mitotic Cells (%) [3]: 58%
Population Normal (%) [3]: 62%
Population Pyknosed Nuclei (%) [3]: 36%
Population Tubulin-Different-Phenotype (%) [3]: 60%
Total Cell Count [3]: 451
Population Apoptotic (%) [4]: 32%
Population Fragmented Nuclei (%) [4]: 17%
Population Healthy Nuclei (%) [4]: 43%
Population Hoechst High Intensity Objects (%) [4]: 25%
Population Membrane Permeable-Phenotype (%) [4]: 15%
Population Mitochondria Different-Phenotype (%) [4]: 50%
Population Mitotic Cells (%) [4]: 67%
Population Normal (%) [4]: 74%
Population Pyknosed Nuclei (%) [4]: 39%
Population Tubulin-Different-Phenotype (%) [4]: 79%
Total Cell Count [4]: 219
Population Apoptotic (%) [5]: 46%
Population Fragmented Nuclei (%) [5]: 10%
Population Healthy Nuclei (%) [5]: 45%
Population Hoechst High Intensity Objects (%) [5]: 14%
Population Membrane Permeable-Phenotype (%) [5]: 2%
Population Mitochondria Different-Phenotype (%) [5]: 60%
Population Mitotic Cells (%) [5]: 53%
Population Normal (%) [5]: 85%
Population Pyknosed Nuclei (%) [5]: 44%
Population Tubulin-Different-Phenotype (%) [5]: 40%
Total Cell Count [5]: 316
Population Apoptotic (%) [6]: 21%
Population Fragmented Nuclei (%) [6]: 8%
Population Healthy Nuclei (%) [6]: 68%
Population Hoechst High Intensity Objects (%) [6]: 2%
Population Membrane Permeable-Phenotype (%) [6]: 10%
Population Mitochondria Different-Phenotype (%) [6]: 23%
Population Mitotic Cells (%) [6]: 78%
Population Normal (%) [6]: 97%
Population Pyknosed Nuclei (%) [6]: 22%
Population Tubulin-Different-Phenotype (%) [6]: 34%
Total Cell Count [6]: 239
Population Apoptotic (%) [7]: 44%
Population Fragmented Nuclei (%) [7]: 25%
Population Healthy Nuclei (%) [7]: 39%
Population Hoechst High Intensity Objects (%) [7]: 41%
Population Membrane Permeable-Phenotype (%) [7]: 9%
Population Mitochondria Different-Phenotype (%) [7]: 61%
Population Mitotic Cells (%) [7]: 55%
Population Normal (%) [7]: 58%
Population Pyknosed Nuclei (%) [7]: 35%
Population Tubulin-Different-Phenotype (%) [7]: 57%
Total Cell Count [7]: 448
Population Apoptotic (%) [8]: 34%
Population Fragmented Nuclei (%) [8]: 22%
Population Healthy Nuclei (%) [8]: 56%
Population Hoechst High Intensity Objects (%) [8]: 30%
Population Membrane Permeable-Phenotype (%) [8]: 7%
Population Mitochondria Different-Phenotype (%) [8]: 49%
Population Mitotic Cells (%) [8]: 65%
Population Normal (%) [8]: 69%
Population Pyknosed Nuclei (%) [8]: 21%
Population Tubulin-Different-Phenotype (%) [8]: 72%
Total Cell Count [8]: 280
Population Apoptotic (%) [9]: 45%
Population Fragmented Nuclei (%) [9]: 13%
Population Healthy Nuclei (%) [9]: 49%
Population Hoechst High Intensity Objects (%) [9]: 13%
Population Membrane Permeable-Phenotype (%) [9]: 2%
Population Mitochondria Different-Phenotype (%) [9]: 21%
Population Mitotic Cells (%) [9]: 54%
Population Normal (%) [9]: 86%
Population Pyknosed Nuclei (%) [9]: 37%
Population Tubulin-Different-Phenotype (%) [9]: 30%
Total Cell Count [9]: 381
Population Apoptotic (%) [10]: 15%
Population Fragmented Nuclei (%) [10]: 9%
Population Healthy Nuclei (%) [10]: 80%
Population Hoechst High Intensity Objects (%) [10]: 3%
Population Membrane Permeable-Phenotype (%) [10]: 8%
Population Mitochondria Different-Phenotype (%) [10]: 5%
Population Mitotic Cells (%) [10]: 84%
Population Normal (%) [10]: 96%
Population Pyknosed Nuclei (%) [10]: 10%
Population Tubulin-Different-Phenotype (%) [10]: 21%
Total Cell Count [10]: 389
Population Apoptotic (%) [11]: 46%
Population Fragmented Nuclei (%) [11]: 26%
Population Healthy Nuclei (%) [11]: 46%
Population Hoechst High Intensity Objects (%) [11]: 34%
Population Membrane Permeable-Phenotype (%) [11]: 13%
Population Mitochondria Different-Phenotype (%) [11]: 29%
Population Mitotic Cells (%) [11]: 53%
Population Normal (%) [11]: 65%
Population Pyknosed Nuclei (%) [11]: 27%
Population Tubulin-Different-Phenotype (%) [11]: 40%
Total Cell Count [11]: 490
Population Apoptotic (%) [12]: 35%
Population Fragmented Nuclei (%) [12]: 18%
Population Healthy Nuclei (%) [12]: 67%
Population Hoechst High Intensity Objects (%) [12]: 21%
Population Membrane Permeable-Phenotype (%) [12]: 10%
Population Mitochondria Different-Phenotype (%) [12]: 17%
Population Mitotic Cells (%) [12]: 64%
Population Normal (%) [12]: 78%
Population Pyknosed Nuclei (%) [12]: 13%
Population Tubulin-Different-Phenotype (%) [12]: 49%
Total Cell Count [12]: 338
